From publication PMC7673712 (Science Advances, 2020)

Columns and labels:
[1] = NO absorption by ILs, gravimetric method; type: physicochemical; details: 30°C until full absorption
Method in brief: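 The system was purged with N2 (60 ml/min, 30 min). NO at atmospheric pressure was then bubbled at about 20 ml/min through about 1 g of test compound held in a metal block at 30°C. Uptake was weighed at regular intervals on a balance (±0.0001 g) until absorption was complete, and expressed as mol NO per mol compound.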

[2] = HNO release half-life of IL-NONOates in PBS, UV absorbance decay at 330 nm; type: physicochemical; details: IL-NONOate formed from the IL; 37°C, pH 7.4, 0.01 M phosphate buffer (PBS)
[3] = ITC binding of ILs to cardiolipin; details: compared with [Ch][Tau] or [EMIm][APA]
Method in brief: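 Isothermal titration calorimetry at 25°C. An aqueous solution of test compound in the syringe was titrated into aqueous 18:1 cardiolipin in the sample cell. One small injection was followed by 28 larger injections, each lasting 10 s, with 120 s between injections and stirring at 1001 rpm. The binding constant was obtained from analysis of the calorimetric data.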

CT-26 cells = assay: Cellular GSH quantitative analysis; type: cell-based; details: 1.0 mM, 0.5 and 2 hours
Method in brief: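 CT-26 cells (RPMI 1640, 10% FBS, 37°C, 5% CO2) seeded in 24-well plates at 40,000 cells/well for 18 h. Medium replaced with serum-free medium containing test compound at various concentrations. After 0.5 or 2 h the cells were lysed and intracellular GSH was measured with a GSH/GSSG assay kit.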

[4] = test system: CT-26 cells and MCF-7 cells; assay: Cellular RNS detection, red fluorescent dye, microscopy and flow cytometry; type: cell-based; details: after 4 hours of treatment, CT-26 and MCF-7 cells
Method in brief: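 CT-26 and MCF-7 cells (RPMI 1640, 10% FBS, 37°C, 5% CO2) grown in 24-well plates were preloaded with NO detection reagent for 2 h under normal culture conditions. The reagent was removed, and cells were exposed to test compound for 1, 2 or 4 h, with a commercial HNO donor as positive control. Cells were washed once, and red fluorescence was imaged by inverted fluorescence microscopy.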

SMILES | Absorption capacity [1] | t1/2 (HNO release half-life) [2] | also measured
C[N+](C)(C)CCO.NCCC(=O)[O-] [[Ch][APA]] | 1.70 mol NO per mol of IL | 1061 min | binding constant with CL, comparison [3]: significantly higher
C1CCC2=NCCCN2CC1.NCCS(=O)(=O)O [[DBU][Tau]] | 2.79 mol NO per mol of IL | – | –
C[N+](C)(C)CCO.NCCS(=O)(=O)[O-] [[Ch][Tau]] | 1.67 mol NO per mol of IL | – | –
C[N+](C)(CCO)CCO.NCCS(=O)(=O)[O-] [[HEMN][Tau]] | 2.51 mol NO per mol of IL | – | –
CCn1cc[n+](C)c1.NCS(=O)(=O)[O-] [[EMIm][AMS]] | 1.38 mol NO per mol of IL | 324 min | –
[Na+].[Na+].[O-][N+]([O-])=NO [AS, Na2N2O3] | – | – | intracellular GSH levels (CT-26 cells): restoration of GSH; intracellular RNS level [4]: failed to achieve this goal
CCn1cc[n+](C)c1.NCCS(=O)(=O)[O-] [[EMIm][Tau]] | 2.28 mol NO per mol of IL | – | –
CCCCCCCCCCCCCC[P+](CCCCCC)(CCCCCC)CCCCCC.NCCS(=O)(=O)[O-] [[P66614][Tau]] | 3.33 mol NO per mol of IL | 325 min | –
CCn1cc[n+](C)c1.NCCC(=O)[O-] [[EMIm][APA]] | 2.11 mol NO per mol of IL | 996 min | –
CCn1cc[n+](C)c1.NCCCS(=O)(=O)[O-] [[EMIm][APS]] | 2.79 mol NO per mol of IL | 959 min | –
